Results on 97 molecules are retold here after ChEMBL document CHEMBL4513216, “Probing the Open Global Health Chemical Diversity Library for Multistage-Active Starting Points for Next-Generation Antimalarials” (ACS Infect Dis, 2020).

This series can be described thus: Toxicity liver stage against HepG2, at 10uM. Also on record: test concentration 10 uM, cell line HepG2-A16-CD81EGFP. In kind it is cell-based. The following applies: human, HepG2-A16-CD81EGFP cells; read-out: INHIBITION
The procedure, abridged: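 Uninfected HepG2-A16-CD81EGFP cells, 3 × 10^3 per well, 1536-well, plated on prespotted compound at 10 μM final, parasite-free screening media added to match infected plates; puromycin 10 μM positive, DMSO 0.5% negative; run in parallel with 48 h PbLuc assay at 37 °C, 5% CO2; viability by CellTiter-Glo luminescence, normalized to controls.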
For `CN(CC(=O)N1CCN(c2ccccc2F)CC1)c1cnccn1`, the cytotoxicity at 10 µM is -0.341%.
As to `COC(=O)C1CCN(c2cncc(-n3nc(C)cc3C)n2)CC1`, the cytotoxicity at 10 µM was -9.44%.
As to `CCN(C)CC1CCN(C(=O)Nc2ccc(-c3csnn3)cc2)C1` (configuration not stated), the cytotoxicity at 10 µM was -2.15%.
In the case of `O=C(c1cccnc1SCc1ccccc1)N1CC[C@@H](O)C1` it was -2.04%.
Regarding `CC(C(=O)NCc1ccnc(N(C)C)c1)n1cccn1` (configuration not stated), the cytotoxicity at 10 µM is -13.8%.
As for `CC(O)CN1CCN(C(=O)c2cnn(-c3ccccc3F)c2)CC1` (configuration not stated), the cytotoxicity at 10 µM was -6.81%.
On to `Cn1cccc1C(=O)N1CCC2(CCN2c2ncccn2)C1` (configuration not stated), for which the cytotoxicity at 10 µM was 10.7%.
As for `Cc1ocnc1C(=O)N1CCN(CCOc2ccccc2)CC1`, the cytotoxicity at 10 µM came to 1.12%.
Consider `CN1CCN(c2ccc(CO)cc2F)CC1`, for which the cytotoxicity at 10 µM is -42%.
In the case of `CC(C)c1nccn1C1CCCN(C(=O)c2ccn(C)c(=O)c2)C1` (configuration not stated), the cytotoxicity at 10 µM is 7.35%.
Take `CN(C)C(=O)N1CCC2(CC(=O)N(c3cccc(C#N)c3)C2)C1` (configuration not stated): the cytotoxicity at 10 µM is 3.33%.
For the molecule `CC(C)c1cnc(CN(C)C2CCN(CCS(C)(=O)=O)C2)o1` (configuration not stated), the cytotoxicity at 10 µM was 0.528%.
The figure for `CCC(C(=O)N(C)Cc1cc(C2CC2)[nH]n1)n1cccn1` (configuration not stated) is -8.35%.
`CNC(=O)CS(=O)(=O)Cc1coc(-c2cccc(F)c2)n1`: the cytotoxicity at 10 µM stood at 1.28%.
As for `COCCOc1ncccc1C(=O)Nc1c(C)cnn1CC1CC1`, the cytotoxicity at 10 µM was 3.36%.
In the case of `Cc1ccccc1N1CCN(C(=O)c2ncc(F)cc2F)C(C)C1` (configuration not stated) it was 11.4%; in that of `CC(NC(=O)NCCCNS(C)(=O)=O)c1ccncc1` (configuration not stated), 1.08%.
On to `CCn1cnc2c(cnn2-c2cccc(C)c2C)c1=O`, for which the cytotoxicity at 10 µM is -17.9%.
Regarding `Cc1nc2c(N3CCC(O)(Cn4ccnc4)CC3)ncnc2o1`, the cytotoxicity at 10 µM is 6.35%.
Turning to `COc1c(CNCc2ccnc(N3CCCC3)c2)c(C)nn1C`, the cytotoxicity at 10 µM is 4.31%.
As for `COc1ccc(CCNC(=O)C(C)Nc2cc(C)ccc2C)cc1` (configuration not stated), the cytotoxicity at 10 µM is -5.71%.
Turning to `Cc1c(Br)c(C(F)F)nn1C(C)C(=O)O` (configuration not stated), the cytotoxicity at 10 µM came to 4.51%.
The figure for `COCCCN1C(=O)c2ccc(C(=O)NCCc3c[nH]cn3)cc2C1=O` is -3.76%; for `O=C1N[C@@H]2CCN(C(=O)C3CCC3)[C@@H]2C(=O)N1c1ccc(F)cc1` it is -6.43%.
Regarding `Cn1cc(N2CCCC(SCc3ccco3)C2=O)cn1` (configuration not stated), the cytotoxicity at 10 µM worked out at 17.3%.
In the case of `COc1ccc(OCc2cc(C(=O)N3C[C@@H](C)O[C@@H](C)C3)n[nH]2)c(Cl)c1` it was -4.28%; in that of `Cc1ccc(C(=O)NCCCNc2ccc(C(F)(F)F)cn2)cc1`, -2.34%; in that of `CC(C)(C)c1cc(=O)[nH]c(C2(N)CCCC2)n1`, 8.79%.
Consider `Cc1cc(C(=O)CN2CCN(c3nccs3)CC2)c(C)n1C1CC1`, for which the cytotoxicity at 10 µM worked out at 10.6%.
As for `CCc1ccsc1C(=O)N1CCCN(Cc2nccn2CC)CC1`, the cytotoxicity at 10 µM stood at 1.84%.
As for `Cc1[nH]ncc1CCCNC(=O)N1CCOC(C)C1` (configuration not stated), the cytotoxicity at 10 µM stood at 3.14%.
Regarding `COCCOCC1(CNCc2ccc(OC)cc2)C[C@@H](O)[C@@H](O)C1` (some centres not stated), the cytotoxicity at 10 µM is -7.46%.
Consider `CC1=Nc2c(c(=O)[nH]n2C2CCOCC2)C(c2cccc(O)c2)S1` (configuration not stated), for which the cytotoxicity at 10 µM was -6.81%.
On to `O=C(NCCn1ccnc1-c1cc2n(n1)CCCNC2)c1ccncc1`, for which the cytotoxicity at 10 µM was -1.84%.
The figure for `Cc1csc(NC(=O)CN2CCc3nn(C)c(=O)cc3C2)n1` is -0.995%; for `O=C(c1ccc(SC(F)(F)F)cc1)N1CCOCC1c1ncon1` (configuration not stated) it is -0.449%.
Regarding `c1ccc(Cn2ccnc2CNC2CCCOc3ccccc32)cc1` (configuration not stated), the cytotoxicity at 10 µM is -4.34%.
`CC(C)n1cc(CN2CCCN(C(=O)c3cc(Cl)c[nH]3)CC2)cn1`: the cytotoxicity at 10 µM was -10.9%.
`Cc1cc(C)n(CC2CCCN2C(=O)Cc2cn3ccccc3n2)n1` (configuration not stated): the cytotoxicity at 10 µM was 2.47%.
The figure for `O=C([C@H]1C[C@H]2OCC[C@H]2N(Cc2ccoc2)C1)N1CCCCO1` is -73.2%; for `CCn1nnc2c1C(COCCN(C)C)CN(c1nncs1)C2` (configuration not stated) it is 1.52%.
In the case of `COc1ccccc1CNC(=O)Cn1nc(-c2ccc(F)cc2)oc1=O` it was -10.8%.
Regarding `Cn1ccnc1C(O)c1ccccc1N1CCN(Cc2ccsc2)CC1` (configuration not stated), the cytotoxicity at 10 µM stood at 3.19%.
In the case of `Cc1c(CS(C)(=O)=O)cccc1NC(=O)CC1CCCC1`, the cytotoxicity at 10 µM is -6.72%.
In the case of `c1cn(-c2nccnc2C2CCCN(C3CCOCC3)C2)cn1` (configuration not stated), the cytotoxicity at 10 µM was 4.19%.
With `Cn1ccc(CN2CCCC23CCN(Cc2ccccc2F)CC3)n1`, the cytotoxicity at 10 µM was -104%.
With `O=C1C[C@@H]2CC[C@H](CN1)N2C1CCOCC1`, the cytotoxicity at 10 µM is -5.1%.
As to `CSCC(=O)Nc1cccc(Oc2ccccn2)c1`, the cytotoxicity at 10 µM is -6.1%.
The figure for `COC(=O)c1cc(C(=O)N2CCOC(C)(C)C2)n(-c2ccccc2)n1` is -2.81%; for `Cc1cccc(CN2CCc3c(nc(N4CCC(C)CC4)[nH]c3=O)C2)n1` it is -1.75%; for `N#Cc1ccccc1N1CCCN(C(=O)CCn2cccn2)CC1` it is -13.1%.
As to `CN(C)CC1(O)CCCN(c2noc(-c3ccccc3)n2)CC1` (configuration not stated), the cytotoxicity at 10 µM was determined as 0.0264%.
As to `Cc1nc2cc(C3CCN(Cc4ccccc4F)C3)nn2c(O)c1C` (configuration not stated), the cytotoxicity at 10 µM was found to be 5.52%.
Turning to `CCOc1cc2c(cc1CCC(=O)O)CCC2`, the cytotoxicity at 10 µM was -4.63%.
`Cc1nn(CCC(=O)N2CCN(Cc3cnn(C)c3C)CC2)c(C)c1Br`: the cytotoxicity at 10 µM was found to be 4.07%.
With `O=C(c1ccc[nH]1)N1C[C@@H]2CC[C@H]1CN(C1Cc3ccccc3C1)C2`, the cytotoxicity at 10 µM was -1.85%.
The figure for `CCC(=O)NC(Cc1cc(N(C)C)nc(C2CC2)n1)c1ccccc1` (configuration not stated) is 0.301%; for `CS(=O)(=O)N1C[C@@H]2OCC(=O)N(CC3CCC3)[C@@H]2C1` it is 8.94%.
The figure for `CC(=O)N1CCCN(C(=O)NCCOc2ccc3c(c2)OCO3)CC1` is -14.9%; for `Cc1ccc(C#N)c(N2CC(C)(C)[C@@](C)(O)C2)n1` it is 1.39%; for `Cc1ccc(C(C)(C)CNC(=O)NC(C)Cn2cncn2)cc1` (configuration not stated) it is 3.09%.
The figure for `Cc1noc(C)c1CC(=O)NCC(C(C)C)N1CCOCC1` (configuration not stated) is -42.7%; for `Cn1nc(C(=O)NC2CCCCC2)cc1NC(=O)C1CC1` it is -3.97%; for `c1ccc(-n2ncc(CN3CCCC3Cn3cccn3)n2)cc1` (configuration not stated) it is -2.73%.
In the case of `CCn1cc(S(=O)(=O)NC(CO)Cc2ccccc2)cn1` (configuration not stated), the cytotoxicity at 10 µM worked out at 6.07%.
In the case of `CC(c1ccc(Cl)cc1)N1CCN(CCCS(C)(=O)=O)CC1` (configuration not stated) it was -8.73%; in that of `Cc1nn(C(C)C)c(C)c1S(=O)(=O)Nc1ccc(C(=O)O)cc1`, 15.2%; in that of `CCC(C)N(CCOC)Cc1nc2c(cnn2C)c(=O)[nH]1` (configuration not stated), -12.4%.
Take `CC(=O)c1ccc(S(=O)(=O)N2CCOC(Cn3ccnc3)C2)cc1` (configuration not stated): the cytotoxicity at 10 µM was found to be 6.58%.
Turning to `Cn1c(=O)[nH]c(=O)n2c(CC(=O)Nc3ccccc3)cnc12`, the cytotoxicity at 10 µM was found to be 5.81%.
`c1cnnc(N2CCCC(NCc3nc(C4CC4)no3)C2)c1` (configuration not stated): the cytotoxicity at 10 µM was -14.6%.
For the molecule `Cc1ccc(Oc2ncccc2C(=O)N(C)CC2OCCO2)c(C)c1`, the cytotoxicity at 10 µM was 3.54%.
In the case of `COC(=O)c1ccc(CCn2cnc(C#N)n2)cc1`, the cytotoxicity at 10 µM was -3.15%.
For the molecule `CC[C@H]1CN(C(=O)CCn2c(C)cccc2=O)CC[C@@]1(C)O`, the cytotoxicity at 10 µM was found to be 8.51%.
The figure for `Cc1ccc(O)c(CNCC(C)c2nc3ccccc3o2)n1` (configuration not stated) is -1.74%.
For `O=C(NCC1CCS(=O)(=O)C1)Nc1ccccn1` (configuration not stated), the cytotoxicity at 10 µM was 1.54%.
In the case of `CC(C)C(=O)NC1CC2(CCN(CC(=O)N(C)C)CC2)c2ccccc21` (configuration not stated) it was -103%.
In the case of `Nc1nc2c(c(NCc3nccs3)n1)CCN(CC1CCCC1)CC2`, the cytotoxicity at 10 µM was determined as 4.36%.
The figure for `CCc1nnc(Nc2cccc(C3CCN(c4cnccn4)CC3)n2)s1` is -26.5%; for `CC(C)(C)NC(=O)CNc1ncccn1` it is -5.09%.
With `CCCc1cc(C(=O)NCCCn2nnc3ccccc32)no1`, the cytotoxicity at 10 µM is -12.5%.
Take `CCn1c(CN(C)C)nnc1C1CCN(Cc2cccc(C#N)c2)CC1`: the cytotoxicity at 10 µM turned out to be 6.5%.
`Cc1nn(C)c(C)c1CNC1CCOc2ccccc21` (configuration not stated): the cytotoxicity at 10 µM worked out at 7.75%.
Take `Cc1ccoc1C(=O)N1CCCC2(CCCN2S(C)(=O)=O)C1` (configuration not stated): the cytotoxicity at 10 µM was -143%.
Take `CCc1nnc2n1CCN(C(=O)c1ccc(C(F)(F)F)nc1C)C2`: the cytotoxicity at 10 µM was -7.28%.
As to `Cc1cnn(CC2CCCN2C(=O)CCc2c(C)nc(C)[nH]c2=O)c1` (configuration not stated), the cytotoxicity at 10 µM is -2.79%.
For `Cc1cc(N2CCC(NC(C)Cc3ccsc3)CC2)nc(N)n1` (configuration not stated), the cytotoxicity at 10 µM is 2.22%.
In the case of `CCNC(=O)[C@@H]1C[C@H](N)CN1C(=O)c1cccc(CCC(C)(C)O)c1` it was 4.61%; in that of `CN(C)c1ccc(C(=O)N2CCC(c3cc4ncccc4[nH]3)CC2)cc1`, -2.32%; in that of `c1cc(NCc2cscn2)cc(OCCN2CCCCC2)c1`, -20.7%.
For the molecule `Cc1cccc2[nH]c(C3CCN(C(=O)c4cccnn4)CC3)nc12`, the cytotoxicity at 10 µM was 11.2%.
The figure for `CN1CC(=O)N(c2cnn(C)c2)CC12CCN(Cc1ccccc1)C2` (configuration not stated) is -7.24%; for `Cn1nc(C#N)c2c1CN(C(=O)c1c[nH]cn1)CCC2` it is -122%; for `N#Cc1ccc(S(=O)(=O)NC(=O)c2csc(-c3ccco3)n2)cc1` it is -8.17%.
Take `Cc1nc(NCCSc2nnc(C)s2)c2cccnc2n1`: the cytotoxicity at 10 µM is -0.125%.
In the case of `Cc1n[nH]cc1CNCC(O)c1ccc(F)c(F)c1` (configuration not stated) it was 6.8%.
The figure for `Cc1nc(N)cc(C2(C)CCCNC2)n1` (configuration not stated) is 1.36%.
